Laboratory results reported in publication PMC2577561 (Bioorganic & medicinal chemistry, 2008).
pIC50: −log10 of the molar value. Several values for one entry are separate records, joined by “and”; a condition that tells them apart may be missing. Identical values can stand only once.

Key:
[1] = test system: CFTR; details: read-out: IC50, block of CFTR chloride conductance; full block; cited from earlier work
[2] = test system: cholera toxin-induced intestinal fluid secretion; details: in vivo; cited from earlier work
[3] = cited from earlier work
[4] = Solubility in phosphate buffered saline by LC/MS; type: physicochemical; details: for Increase of water solubility compared with CFTRinh-172: in saline
Summary of the method: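 Saturated solution made by adding DMSO stock to phosphate buffered saline (final DMSO 2%). Sonicated 5 min at 25 °C, shaken 1 h at room temperature, then centrifuged at 15 000 rpm for 1 h. Supernatant quantified by LC/MS peak area against per-compound standard curves (1–15 or 1–100 μM, linear r > 0.998).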

[5] = test system: FRT cells; assay: Cytotoxicity, crystal violet staining; type: cell-based; details: 50 μM, 48 h, crystal violet staining vs vehicle-treated cultures
Summary of the method: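 Confluent FRT monolayers exposed to test compound for 2 days, washed 3 times, fixed for 30 min and stained with 0.5% crystal violet for 10 min. Dye extracted in Sorenson's buffer (0.1 M sodium citrate, 50% ethanol, pH 4.2) and read at 650 nm absorbance. Percent staining from 8 wells per test, referenced to cell-free blanks and vehicle-treated cells.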

[6] = test system: MDCK cell model; details: cited from earlier work
[7] = target: human wildtype CFTR (Homo sapiens, UniProt P13569); assay: Short-circuit current measurement of CFTR inhibition; type: cell-based; details: for CFTR inhibition activity (in words): short-circuit current, statements in running text; for IC50 (μM) / IC50: FRT cells expressing human wildtype CFTR; for IC50: IC50 (μM)
Sequence of human wildtype CFTR (P13569 whole entry): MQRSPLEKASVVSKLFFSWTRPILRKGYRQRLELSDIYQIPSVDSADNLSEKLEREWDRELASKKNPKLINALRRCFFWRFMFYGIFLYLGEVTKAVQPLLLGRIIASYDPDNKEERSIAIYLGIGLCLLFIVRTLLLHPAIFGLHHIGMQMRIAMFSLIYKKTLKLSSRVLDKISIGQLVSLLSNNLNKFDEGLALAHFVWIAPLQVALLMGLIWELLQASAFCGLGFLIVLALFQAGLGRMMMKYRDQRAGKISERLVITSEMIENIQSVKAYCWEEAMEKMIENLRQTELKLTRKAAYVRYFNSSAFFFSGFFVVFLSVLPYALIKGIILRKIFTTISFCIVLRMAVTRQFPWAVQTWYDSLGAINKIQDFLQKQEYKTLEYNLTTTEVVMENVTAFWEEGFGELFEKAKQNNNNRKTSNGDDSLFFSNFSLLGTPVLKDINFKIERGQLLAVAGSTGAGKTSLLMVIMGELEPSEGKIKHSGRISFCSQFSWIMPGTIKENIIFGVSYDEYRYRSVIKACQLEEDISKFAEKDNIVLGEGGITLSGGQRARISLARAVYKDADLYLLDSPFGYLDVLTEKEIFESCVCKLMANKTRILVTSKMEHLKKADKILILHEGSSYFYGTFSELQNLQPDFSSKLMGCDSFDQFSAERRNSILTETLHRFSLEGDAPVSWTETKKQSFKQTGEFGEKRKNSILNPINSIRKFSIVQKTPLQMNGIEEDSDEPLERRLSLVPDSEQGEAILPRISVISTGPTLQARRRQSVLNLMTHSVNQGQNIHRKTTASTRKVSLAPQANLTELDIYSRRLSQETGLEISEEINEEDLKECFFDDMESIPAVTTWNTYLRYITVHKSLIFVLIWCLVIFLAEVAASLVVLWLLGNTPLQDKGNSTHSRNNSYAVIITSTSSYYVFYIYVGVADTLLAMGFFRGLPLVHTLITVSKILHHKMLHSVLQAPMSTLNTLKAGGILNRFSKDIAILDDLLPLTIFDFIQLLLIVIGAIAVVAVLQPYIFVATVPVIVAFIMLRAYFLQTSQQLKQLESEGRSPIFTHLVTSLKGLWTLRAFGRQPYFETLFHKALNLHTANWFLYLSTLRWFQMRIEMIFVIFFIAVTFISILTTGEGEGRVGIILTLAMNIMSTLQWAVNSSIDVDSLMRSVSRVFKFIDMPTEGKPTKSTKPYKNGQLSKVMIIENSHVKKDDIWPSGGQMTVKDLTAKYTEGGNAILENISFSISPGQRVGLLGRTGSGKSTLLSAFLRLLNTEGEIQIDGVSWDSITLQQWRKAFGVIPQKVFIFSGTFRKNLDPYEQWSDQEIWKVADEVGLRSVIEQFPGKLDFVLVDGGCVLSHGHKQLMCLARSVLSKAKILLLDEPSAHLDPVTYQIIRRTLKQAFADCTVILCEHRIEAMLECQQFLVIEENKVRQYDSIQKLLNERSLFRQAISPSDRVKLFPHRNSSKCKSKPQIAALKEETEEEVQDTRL
Summary of the method: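 FRT cells stably expressing human wildtype CFTR, grown on 1 cm2 filters to >1,000 Ω.cm2. Basolateral membrane permeabilized with amphotericin B (250 μg/ml, 30 min). Basolateral buffer in mM: 130 NaCl, 10 Na-HEPES, 10 glucose, pH 7.3. Apical side had 65 mM NaCl swapped for gluconate, giving a Cl− gradient. 37 °C, 95% O2/5% CO2. CFTR activated with 100 μM CPT-cAMP, then inhibitor added at stepped concentrations. Voltage-clamped apical current recorded; IC50 fitted.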

[8] = Table 1, variations in Rings A and C
[9] = Table 2, variations in Ring B and Linkers 1 and 2

O=C(O)c1ccc(/C=C2\SC(=S)N(c3cccc(C(F)(F)F)c3)C2=O)cc1 [Compound 5, 4-[[4-Oxo-2-thioxo-3-[3-(trifluoromethyl)phenyl]-5-thiazolidinylidene]methyl]benzoic acid]
pIC50 [1]: > 6.30
Cholera toxin-induced intestinal fluid secretion [2]: efficacy in reducing cholera toxin-induced intestinal fluid secretion
Excretion and metabolism (in words) [3]: renal excretion with minimal metabolism
Toxicity (in words) [3]: low toxicity

O=C1/C(=C/c2ccc(-c3nn[nH]n3)cc2)SC(=S)N1c1cccc(C(F)(F)F)c1 [Compound 6, 5-[[4-(2H-Tetrazol-5-yl)phenyl]methylene]-2-thioxo-3-[3-(trifluoromethyl)phenyl]-4-thiazolidinone]
Increase of water solubility compared with CFTRinh-172 ([4]; listed as Tetrazolo-172): > 10 fold and 11 fold
% Cell viability [5]: reduced
Prevention of cyst formation [6]: substantially better than by CFTRinh-172

O=C(O)c1ccc(/C=C2\SC(=S)N(c3ccc(F)c(C(F)(F)F)c3)C2=O)cc1 [Compound 8]
CFTR inhibition activity (in words) [7]: intermediate activity

O=C(O)c1cccc(/C=C2\SC(=S)N(c3ccc(F)c(C(F)(F)F)c3)C2=O)c1 [Compound 11]
CFTR inhibition activity (in words) [7]: intermediate activity

Cc1cccc(N2C(=O)/C(=C/c3ccc(C(=O)O)cc3)SC2=S)c1 [Compound 12]
CFTR inhibition activity (in words) [7]: less active

O=C1/C(=C/c2cc(Br)c(O)c(Br)c2)SC(=S)N1c1cccc(C(F)(F)F)c1 [Compound 14]
CFTR inhibition activity (in words) [7]: modest inhibition activity

O=C1/C(=C/c2cc(Br)c(O)c(Br)c2O)SC(=S)N1c1cccc(C(F)(F)F)c1 [Compound 15]
CFTR inhibition activity (in words) [7]: modest inhibition activity

Cc1c(N2C(=O)/C(=C/c3ccc(C(=O)O)cc3)SC2=S)cccc1C(F)(F)F [Compound 18, 4-[[4-Oxo-2-thioxo-3-[2-methyl-3-(trifluoromethyl)phenyl]-5-thiazolidinylidene]methyl] benzoic acid]
% Cell viability [5]: reduced

O=C(O)c1ccc(/C=C2\SC(=S)N(c3ccc(Cl)c(C(F)(F)F)c3)C2=O)cc1 [Compound 24]
CFTR inhibition activity (in words) [7]: greatly reduced activity

O=C(O)c1ccc(/C=C2\SC(=S)N(c3cc(C(F)(F)F)ccc3Cl)C2=O)cc1 [Compound 30]
CFTR inhibition activity (in words) [7]: greatly reduced activity

O=C(O)COc1cccc(/C=C2\SC(=S)N(c3cccc(C(F)(F)F)c3)C2=O)c1 [Compound 36]
CFTR inhibition activity (in words) [7]: substantially reduced CFTR inhibition

O=C1/C(=C/c2ccc(O)c(O)c2)SC(=S)N1c1cccc(C(F)(F)F)c1 [Compound 38]
IC50 (μM) [7, 8]: Inactive

COc1c(Br)cc(/C=C2\SC(=S)N(c3cccc(C(F)(F)F)c3)C2=O)c(O)c1Br [Compound 39]
IC50 (μM) [7, 8]: Inactive

COc1cc(Br)ccc1/C=C1\SC(=S)N(c2cccc(C(F)(F)F)c2)C1=O [Compound 40]
IC50 (μM) [7, 8]: Inactive

COc1ccc(/C=C2\SC(=S)N(c3cccc(C(F)(F)F)c3)C2=O)cc1 [Compound 41]
IC50 (μM) [7, 8]: Inactive

NC(=O)c1ccc(/C=C2\SC(=S)N(c3cccc(C(F)(F)F)c3)C2=O)cc1 [Compound 42]
IC50 (μM) [7, 8]: Inactive

O=C(NCCO)c1ccc(/C=C2\SC(=S)N(c3cccc(C(F)(F)F)c3)C2=O)cc1 [Compound 43]
IC50 (μM) [7, 8]: Inactive

NCCNC(=O)c1ccc(/C=C2\SC(=S)N(c3cccc(C(F)(F)F)c3)C2=O)cc1 [Compound 44]
IC50 (μM) [7, 8]: Inactive

CCOC(=O)c1ccc(/C=C2\SC(=S)N(c3cccc(C(F)(F)F)c3)C2=O)cc1 [Compound 45]
IC50 (μM) [7, 8]: Inactive

CC(=O)OCOC(=O)c1ccc(/C=C2\SC(=S)N(c3cccc(C(F)(F)F)c3)C2=O)cc1 [Compound 46]
IC50 (μM) [7, 8]: Inactive

O=C(O)c1ccc(/C=C2\SC(=S)N(Cc3cccc(C(F)(F)F)c3)C2=O)cc1 [Compound 47, 4-[[4-Oxo-2-thioxo-3-[(3-(trifluoromethyl)phenyl)methyl]-5-thiazolidinylidene]methyl] benzoic acid]
IC50 (μM) [7, 9]: Inactive

O=C(O)c1ccc(/C=C2\SC(=O)N(c3cccc(C(F)(F)F)c3)C2=O)cc1 [Compound 48, 4-[[3-[3-(trifluoromethyl)phenyl]-2,4-dioxo-5-thiazolidinylidene]methyl]benzoic acid]
Reduction of CFTR inhibition potency compared with CFTRinh-172 ([7]; short-circuit current assays): 3.6 fold
Increase of water solubility compared with CFTRinh-172 [4]: ~ 25 fold

O=C(O)c1ccc(NC2=C(Cl)C(=O)N(c3cccc(C(F)(F)F)c3)C2=O)cc1 [Compound 50]
CFTR inhibition activity (in words) [7]: weak activity

O=C(O)c1ccc(SC2CC(=O)N(c3cccc(C(F)(F)F)c3)C2=O)cc1 (stereo not drawn) [Compound 51, 4-[[2,5-dioxo-1-[3-(trifluoromethyl)phenyl]-3-pyrrolidinyl]thio]-benzoic acid]
CFTR inhibition activity (in words) [7]: moderate activity

O=C(O)c1ccc(NC(=S)C2SC(=S)N(c3cccc(C(F)(F)F)c3)C2=O)cc1 (stereo not drawn) [Compound 52, 4-Oxo-[(3-trifluoromethyl)phenyl]-2-thioxo-N-[4-(carboxy)phenyl]-5-thiazolidinethio carboxamide]
Water solubility (in words) [4]: highly water soluble

O=C(O)c1ccc(NC(=S)C2SC(=S)N(c3cccc(C(F)(F)F)c3)C2=O)cc1O (stereo not drawn) [Compound 53, 4-Oxo-[(3-trifluoromethyl)phenyl]-2-thioxo-N-[(4-carboxy-3-hydroxy)phenyl]-5-thiazolidinethiocarboxamide]
IC50 [7, 9]: 11 µM
Water solubility (in words) [4]: highly water soluble

O=C1C(C(=S)Nc2ccc(S(=O)(=O)O)cc2)SC(=S)N1c1cccc(C(F)(F)F)c1 (stereo not drawn) [Compound 54]
IC50 [7, 9]: 25 µM

O=C(O)c1ccc(Nc2nc(-c3cccc(C(F)(F)F)c3)cs2)cc1 [Compound 59]
CFTR inhibition activity (in words) [7]: weakly active

O=C(O)c1cc(Nc2nc(-c3cccc(C(F)(F)F)c3)cs2)ccc1O [Compound 60]
CFTR inhibition activity (in words) [7]: weakly active

O=C(O)c1ccc(Nc2nnc(-c3cccc(C(F)(F)F)c3)s2)cc1 [Compound 64, 4-[(5-(3-Trifluoromethylphenyl)-1,3,4-thiadiazol-2-yl)amino]-benzoic acid]
IC50 (μM) [7, 9]: Inactive

O=C(O)c1ccc(-n2cc(-c3cccc(C(F)(F)F)c3)nn2)cc1 [Compound 68, 4-[4-[3-(trifluoromethyl)phenyl]-1H-1,2,3-triazol-1-yl]-benzoic acid]
IC50 (μM) [7, 9]: Inactive

O=C(O)c1ccc(-n2cc(-c3ccc(C(F)(F)F)cc3)nn2)cc1 [Compound 69]
IC50 (μM) [7, 9]: Inactive
